# Screens from PubChem.
# SUMO1-SIM PPI = modulators of human SUMO1-mediated protein-protein interactions; SUMO1 binding to a labelled peptide, TR-FRET, 1 h; inhibition, % at 20 µM; 360,000 compounds, 0.33% hits; in the data active means inhibition above about 37%
# Target sequence (P63165 whole entry, looked up): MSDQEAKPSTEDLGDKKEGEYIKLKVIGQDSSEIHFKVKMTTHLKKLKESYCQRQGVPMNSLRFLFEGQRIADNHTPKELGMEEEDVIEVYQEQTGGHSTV
# NadD block = inhibitors of Staphylococcus aureus NadD. AID 602399. 360,000 compounds, 0.78% hits. purified NadD enzyme, colorimetric absorbance read-out. inhibition, % at 20 µM; in the data active means inhibition above about 26%
# STEP block = inhibitors of human striatal-enriched phosphatase STEP; 360,000 compounds, 0.25% hits; recombinant STEP, OMFP fluorogenic substrate, fluorescence; AID 588621; inhibition, % at 20 µM;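 active means inhibition at 20 µM, scaled per plate between control wells, above about 37%, limit read from the data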
#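 Assay system: isolated STEP enzyme / Timing: 20 min at room temperature, dark / Doses: 20 µM, 1% DMSO / Technique: fluorescence intensity, excitation 480 nm, emission 540 nm / Reagent: fluorogenic phosphatase substrate OMFP at 25 µM final / Measure: percent inhibition scaled to no-enzyme and uninhibited-enzyme controls, plate-pattern corrected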
# LMPTP inh = LMPTP (human) inhibition | P24666 | recombinant LMPTP-A, OMFP fluorogenic substrate, fluorescence intensity | inhibition, % at 20 µM | 360,000 compounds, 0.22% hits | AID 651560;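 active means compounds that cut the enzyme signal by at least half of the control window in the single-dose screen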
# Target sequence (P24666 whole entry, looked up): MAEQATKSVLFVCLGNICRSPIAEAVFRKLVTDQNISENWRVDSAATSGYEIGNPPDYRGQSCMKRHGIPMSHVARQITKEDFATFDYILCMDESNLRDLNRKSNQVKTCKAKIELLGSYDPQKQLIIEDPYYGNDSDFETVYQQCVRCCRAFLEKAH
#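 Test system: LMPTP-A phosphatase enzyme. Amount: LMPTP-A at 0.625 nM final in the reaction. Reagent: OMFP substrate, 400 µM final. Times: 50 min at room temperature. Signal: endpoint fluorescence intensity from OMFP dephosphorylation. Read-out basis: % inhibition. Benchmarks: no-enzyme and uninhibited controls.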
# Scp1 inh = inhibitors of human Scp-1 phosphatase; Recombinant Scp1, phosphopeptide, malachite green phosphate absorbance; inhibition, % at 20 µM; 340,000 compounds, 0.88% hits;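 active means inhibition above about 50% at 20 µM, limit read from the data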
# Target sequence (Q9GZU7 76-261 limits assumed): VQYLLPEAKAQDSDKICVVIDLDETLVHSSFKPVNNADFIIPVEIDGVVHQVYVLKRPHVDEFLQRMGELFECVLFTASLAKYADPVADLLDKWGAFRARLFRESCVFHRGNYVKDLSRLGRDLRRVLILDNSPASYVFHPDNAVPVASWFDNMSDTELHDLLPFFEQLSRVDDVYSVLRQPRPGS
#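 System: truncated SCP-1 phosphatase (76-261aa); medium: Tris acetate buffer pH 5.5 with MgCl2 and Tween-20; incubation: 45 min room-temperature reaction, 5 min colour, 30 min stabiliser; compound: single 20 µM dose, 1% DMSO; reagent: Phosphorylated 17-residue peptide substrate; read-out: % inhibition at 20 µM; technique: colorimetric free-phosphate detection, absorbance 630 nm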
# DNMT1 inh = DNMT1 (human) enzyme inhibition | P26358 | DNMT1 molecular beacon, Hinp1I cleavage, fluorescence | inhibition (reported as % activation of signal), % at 10 µM | 360,000 compounds, 0.83% hits | AID 588458; in the data active means inhibition above about 50%
# Scp1 confirm = Scp-1 (human) inhibition, single-dose confirmed; recombinant SCP-1 catalytic domain, phosphate release, malachite green absorbance; AID 540281; inhibition, % at 20 µM; shares compounds with Scp1 inh; 2,500 compounds, 61% hits
# MG interference = interferes with malachite green readout, flagging false Scp-1 hits | AID 540313 | 2,500 tested, under 10 active | Colorimetric interference counterscreen, malachite green absorbance 630 nm | apparent inhibition (interference), % at 20 µM | shares compounds with Scp1 inh;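 further: compounds added after enzyme reaction finished so only phosphate colour detection is probed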
# Scp-1 Tm shift = binds human Scp-1, shifting its melting temperature | shares compounds with Scp1 inh | thermal shift relative to vanadate control, % at 40 µM | Recombinant SCP1, Sypro Orange thermal shift Tm | AID 540329 | 1,500 compounds, 25% hits;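 active means substances whose mean melting-temperature shift, as a percentage of the reference inhibitor's shift, reaches about 5.3%, limit read from the data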
# A number is an active result; n = inactive; x = not tested or not shown. Hits are enriched below; roughly 2.3% of the tested compounds scored in any of these assays.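 How the source made its calls, unless noted: active means inhibition of at least 30% at 20 µM; inactive means the rest.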
SMILES,SUMO1-SIM PPI,NadD block,STEP block,LMPTP inh,Scp1 inh,DNMT1 inh,Scp1 confirm,MG interference,Scp-1 Tm shift
O=C1/C(=C\c2ccco2)SC(=S)N1c1ccc(O)cc1,n,n,n,n,n,n,x,x,x
COc1ccc(S(=O)(=O)NCCN2CCOCC2)c(C)c1C,n,n,n,n,81,n,n,n,x
N#Cc1c(N2CCSCC2)nsc1-c1ccccc1Cl,n,n,n,n,n,n,x,x,x
CCN(CC)c1ccc2nc3c4ccccc4c(=O)cc-3oc2c1,x,x,x,x,n,x,x,x,x
CCc1cc(=O)oc2cc(C)c(CN3CCCC(C)C3)c(O)c12 (centres undefined),n,n,n,n,n,n,x,x,x
C[C@H](CO)N1C[C@H](C)[C@@H](CN(C)Cc2ccc(C(=O)O)cc2)Oc2c(NC(=O)c3ccncc3)cccc2C1=O,n,n,n,n,54.4,n,n,n,x
C=C(C)C(=O)Nc1cccc(C2=NOC3(C2)C[C@@H](C(N)=O)N(C(=O)CCCCC)C3)c1 (some centres undefined),x,x,x,x,83,x,69,n,n
CCOc1ccccc1NC(=O)CCS(=O)(=O)c1ccc(Br)cc1,56.6,n,n,n,92.2,104.6,66.9,n,n
CC(C)C(C(=O)O)N1C(=O)/C(=C/c2cccn2C)SC1=S (centres undefined),n,n,n,n,n,n,x,x,x
Cc1ccc(-c2nc3ccc(C(=O)O)cc3nc2-c2ccc(C)cc2)cc1,n,n,n,n,60.9,n,n,n,x
CN(C)CCCN1C(=O)c2cccc3cccc(c23)C1=O,n,n,n,n,n,n,x,x,x
Cc1oc2cc3oc(=O)c(CC(=O)O)c(C)c3cc2c1-c1ccccc1,n,n,n,n,n,n,x,x,x
COc1ccc([C@H]2CC(=O)C=C(c3ccnc4ccc(Cl)cc34)C2)cc1,n,n,n,n,59,n,n,n,x
CCOc1cc2c(C#N)c(N3CCCC3)nc(N)c2c(N)n1,n,n,n,n,n,n,x,x,x
CCCCC[C@H](C)N1C[C@@H](COCc2ccccc2)Oc2cc(N3CC[C@H](O)C3)ccc2S1(=O)=O,n,n,x,n,x,x,x,x,x
Cc1nc(S/C(=C/c2ccc(-c3ccc(Cl)cc3)o2)C(=O)O)n[nH]1,n,n,n,n,n,n,x,x,x
O=C(COC(=O)c1ccc(S(=O)(=O)NCc2ccco2)cc1)Nc1ccc(Cl)cn1,n,n,n,n,60.4,n,64.5,n,6.4
O=C(NCc1ccco1)c1ccc2c(=O)n(Cc3ccco3)c(SCC(=O)N3CCCC3)nc2c1,n,n,n,n,100.6,n,70.0,n,n
Cc1ccc(NC(=O)c2cccc(NC(=O)/C=C/c3ccco3)c2)cc1C,n,n,n,n,n,n,x,x,x
CC(C)c1cc(C(=O)N2CCCC(Nc3ccc(F)cc3)C2)n[nH]1 (centres undefined),n,n,n,n,n,n,x,x,x
Cc1cc(C(=O)Nc2ccccc2C(=O)O)ccc1NC(=O)COc1ccccc1Cl,n,n,n,n,80,n,52,n,6.7
COc1cccc(CN2CCN(Cc3cccc4nonc34)CC2CCO)c1 (centres undefined),n,n,n,n,n,n,x,x,x
c1ccc2c(N3CCCCC3)nc(N3CCCCC3)nc2c1,n,n,n,n,n,n,x,x,x
Cc1[nH]n(C(N)=S)c(=O)c1N=Nc1cccc(Cl)c1,n,n,n,n,n,n,x,x,x
CSCCC(N=CC1=C(O)CC(C)(C)CC1=O)C(=O)O (centres undefined),n,n,n,n,73.0,n,n,n,x
SMILES,SUMO1-SIM PPI,NadD block,STEP block,LMPTP inh,Scp1 inh,DNMT1 inh,Scp1 confirm,MG interference,Scp-1 Tm shift
CC(=O)Nc1cccc(/C(C)=N/NC(=O)c2ccc(NS(=O)(=O)c3cccs3)cc2)c1,n,n,n,n,64.2,n,n,n,x
C[C@H](CO)N1C[C@H](C)[C@@H](CN(C)Cc2ccncc2)Oc2c(NS(=O)(=O)c3cn(C)cn3)cccc2C1=O,n,n,n,n,57,n,n,n,x
N#C/C(=C\c1ccc(OCc2ccccc2)cc1)C(N)=O,n,n,n,n,n,n,x,x,x
CCC(=O)Nc1nnc(SCc2ccc(F)cc2)s1,n,n,n,n,n,n,x,x,x
Cc1cc2ccccn2c1C(=O)c1ccc(N/N=C/c2ccc(C(=O)O)cc2)c([N+](=O)[O-])c1,104,n,99,n,114,88,70,n,6.4
CC(C)C(=O)Nc1ccc(-c2nc3cccnc3o2)cc1,n,n,n,n,n,n,x,x,x
CCOC(=O)c1ccc2ncc(C(=O)OCC)c(NCCN(C)C)c2c1,n,n,n,n,n,n,x,x,x
Cc1cc2c(cc1C)NC(c1cccnc1)C1=C(CC(C)(C)CC1=O)N2 (centres undefined),n,n,n,n,n,n,x,x,x
CCn1cc(C(=O)O)c(=O)c2cc(F)c(N3CCN(C)CC3)cc21,n,n,n,n,n,n,x,x,x
CCn1c(C)[n+](CC)c2ccc(S(=O)(=O)N(C)C)cc21,n,n,n,n,89.1,n,n,n,x
O=C(Cn1ncc(Cl)c(Cl)c1=O)NC1CCS(=O)(=O)C1 (centres undefined),n,n,n,n,88,n,69,n,n
Cn1cc(/C=C2/SC(=O)N(CC(=O)Nc3ccc4c(c3)OCO4)C2=O)c2ccccc21,n,n,n,n,n,n,x,x,x
CC1=C(c2ccccc2)C(O)(c2ccccc2)C(C)C1=O (centres undefined),n,n,n,n,n,n,x,x,x
C/C=C\C=C\C(=O)N1CC2(CC(c3cccc(NC(=O)CC)c3)=NO2)C[C@H]1C(N)=O (some centres undefined),n,n,n,n,70,n,66,n,n
CC[n+]1c(C)cc2c(sc3ccccc32)c1C,n,n,n,n,63,n,n,n,x
CCN(CC)S(=O)(=O)c1ccc(N2CCOCC2)c(NC(=O)c2c3c(nc4ccccc24)CCC3)c1,n,n,n,n,68,65,48,n,n
CC(C)(C)C(=O)O/N=C1/C(=O)N(c2ccccc2)c2ccccc21,n,n,n,n,89.5,n,74.3,n,n
C[C@@H]1CCCCO[C@H](CN(C)Cc2ccc(Cl)c(Cl)c2)[C@H](C)CN([C@@H](C)CO)C(=O)c2cc(NC(=O)Nc3ccc(F)cc3)ccc2O1,n,n,n,n,x,n,x,x,x
